In the library only some 2.3% were active in any assay of this set; here they are far more common.
TRPC4 PAM: allosteric potentiators of mouse TRPC4 channel. B-score at 10 µM. hit rate 0.42% among 310,000. HEK293 TRPC4beta/mu-opioid, DAMGO EC20, Fluo-4 Ca2+ flux; hits give high values. Q9QUQ5;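 active means B-score of calcium response area above 5 SD of library B-scores, with initial fluorescence ratio within 5 SD of library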
Target sequence (Q9QUQ5 whole entry, looked up): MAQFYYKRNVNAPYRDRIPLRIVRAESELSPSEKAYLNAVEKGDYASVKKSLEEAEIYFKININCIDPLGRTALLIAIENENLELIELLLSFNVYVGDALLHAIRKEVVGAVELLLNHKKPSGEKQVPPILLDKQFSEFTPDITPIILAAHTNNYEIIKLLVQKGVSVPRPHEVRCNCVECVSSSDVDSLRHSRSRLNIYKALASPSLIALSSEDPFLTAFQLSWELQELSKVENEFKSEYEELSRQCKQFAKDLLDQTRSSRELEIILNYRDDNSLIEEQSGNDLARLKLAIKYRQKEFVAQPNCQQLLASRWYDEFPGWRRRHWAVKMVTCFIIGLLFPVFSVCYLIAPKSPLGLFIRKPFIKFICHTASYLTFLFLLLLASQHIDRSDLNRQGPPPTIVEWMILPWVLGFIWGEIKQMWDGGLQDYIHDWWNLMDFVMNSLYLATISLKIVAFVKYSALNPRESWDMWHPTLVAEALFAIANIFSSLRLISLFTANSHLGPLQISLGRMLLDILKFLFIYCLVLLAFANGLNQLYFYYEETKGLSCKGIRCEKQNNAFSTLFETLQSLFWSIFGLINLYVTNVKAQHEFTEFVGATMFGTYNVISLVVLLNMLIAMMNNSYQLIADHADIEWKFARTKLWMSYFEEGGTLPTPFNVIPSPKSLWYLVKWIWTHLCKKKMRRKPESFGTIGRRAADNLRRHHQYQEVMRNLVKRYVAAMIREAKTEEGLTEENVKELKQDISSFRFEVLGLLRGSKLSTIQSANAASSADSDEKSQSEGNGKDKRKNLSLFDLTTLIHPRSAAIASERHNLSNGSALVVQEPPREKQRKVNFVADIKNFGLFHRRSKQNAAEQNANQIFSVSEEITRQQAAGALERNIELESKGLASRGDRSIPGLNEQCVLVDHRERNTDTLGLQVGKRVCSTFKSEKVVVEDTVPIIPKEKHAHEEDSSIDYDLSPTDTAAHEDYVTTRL
TRPC4 inh: TRPC4 (mouse) channel inhibition; Q9QUQ5; HEK293 TRPC4beta/mu-opioid, DAMGO-evoked Fluo4 calcium flux; hits give low values; B-score at 10 µM; hit rate 0.39% among 300,000; AID 2247;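 active means B-score over 3 SD under the library average, no early fluorescence shift, positive overall ratio signal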
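Assay system: HEK293 cells with stable TRPC4beta plus mu-opioid receptor expression; Probe or stimulus: DAMGO in two steps, submaximal then maximal; Dosing: single-point compound dosing; Measured by: Fluo4 calcium-dye fluorescence, kinetic read; Read-out basis: B score from integrated Fluo4 fluorescence ratio.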
TRPC4 agonist: activators of mouse TRPC4 channel | B-score at 10 µM | AID 2237 | hit rate 0.49% among 310,000 | Q9QUQ5 | HEK293 TRPC4beta/mu-opioid, Fluo4 calcium fluorescence; hits give high values;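 active means B-score above 5 SD of library B-scores, and initial fluorescence ratio not above library mean plus 5 SD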;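 further: positive B-score marks a calcium rise read as TRPC4 activation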
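System: HEK293 cells stably co-expressing mouse TRPC4beta and mu-opioid receptor; Schedule: Fluo4 dye loading 45 min at room temperature, 110 s recording; Detection: Fluo4 fluorescence, kinetic; Evaluation: B-scored integrated calcium fluorescence ratio; Controls: buffer (low) and maximal DAMGO (high).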
TRPC6 activator: activators of mouse TRPC6 channel | HEK293-TRPC6 membrane potential dye fluorescence; hits give high values | B-score at 10 µM | AID 2550 | hit rate 0.13% among 310,000;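 active means B-score of the integrated fluorescence ratio above library mean plus 3 SD, and starting fluorescence ratio within library mean plus 5 SD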;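 further: higher score means more depolarization so channel activation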
TRPC6 inh: inhibitors of mouse TRPC6 channel. Q61143. HEK293-TRPC6, membrane potential dye, ACh-evoked depolarization; hits give low values. B-score at 10 µM. hit rate 1.1% among 310,000;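 active means B-score under library mean minus 3 SD, initial fluorescence not abnormally high, positive integrated signal ratio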;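 further: B-score derived from integrated fluorescence ratio over the kinetic read; more negative B-score means stronger inhibition of depolarization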
Each line names hits and unclear results; the compound was inactive in the other large screens.

O=C(CCNC(=O)c1ccccc1Cl)NCCC1=CCCCC1	none
COc1cc(/C=N/NC(=O)c2ccc(-c3ccccc3)cc2)cc(OC)c1OC	none
CCOC(=O)C1(CCc2ccccc2)CCN(C(=O)c2cnc(C)cn2)CC1	none
CCCn1c(C2CCCN2c2nc(-c3ccc(C)cc3)cs2)nc2ccccc21 (stereo not given)	TRPC4 agonist 46
Cc1cc(O)cc(O)c1C(=O)Cc1ccccc1	none
Oc1cccc(C2c3[nH]c4ccccc4c3CCN2Cc2ccc3c(c2)CCO3)c1 (stereo not given)	TRPC4 inh -6
Cc1ccc(S(=O)(=O)Nc2cccc(C(=O)NCC(c3ccco3)N3CCCC3)c2)cc1F (stereo not given)	TRPC4 inh -6, TRPC4 agonist 53
Cc1cc(S(=O)(=O)Nc2ccc(C(=O)NCC(c3ccco3)N3CCCCC3)cc2)ccc1F (stereo not given)	none
Cc1ccc(S(=O)(=O)N2CCC(N3CCN(C)CC3)CC2)cc1Cl	TRPC4 PAM 35
CCCCN(CC)CCNC(=O)c1cc2c(=O)[nH]c3ccccc3c2s1	TRPC4 agonist 48
Cn1cc([N+](=O)[O-])c(C(=O)Nc2cc(Oc3cccnc3)cc([N+](=O)[O-])c2)n1	none
CN(C)C(CNC(=O)c1cccc(S(=O)(=O)N(C)C)c1)c1ccccc1 (stereo not given)	TRPC4 agonist 109
O=C(CSc1nnc(SCc2ccc(Cl)cc2)s1)c1ccc2c(c1)OCO2	none
O=C1CC(O)(C(F)F)Oc2ccc3ccccc3c21 (stereo not given)	none
Cc1cc(C)n2nc(C(=O)N/N=C/c3ccccc3Cl)nc2n1	none
CN(C)c1ccc(N=Nc2ccccc2C(=O)OCC(=O)N(C)C2CCCCC2)cc1	TRPC4 PAM 11
O=C(CCN1CCCCC1=O)NC1CCCN(Cc2ccc(Cl)cc2)C1 (stereo not given)	TRPC4 PAM 14
Cc1cc(C)cc(N/C(N)=N/c2nc(C)cc(C)n2)c1	TRPC4 inh -6
Cc1ccc(Nc2ccc(S(=O)(=O)N3CCOCC3)cc2[N+](=O)[O-])cc1C	TRPC4 PAM 18
O=C1C=C(O)CC(c2ccc(Cl)c(Cl)c2)C1 (stereo not given)	TRPC4 PAM 11
COc1cc(NC(=S)NCCc2ccccc2)c(OC)cc1NC(=O)CC(C)C	TRPC4 inh -6
CC(C)(C)C(=O)Cn1c(=N)n(Cc2ccccc2)c2ccccc21	none
COC(=O)C(Cc1ccc(O)cc1)NC(=O)CCc1nc2ccccc2s1 (stereo not given)	none
NC(=O)c1ccsc1NC(=O)CS(=O)(=O)c1ccc(F)cc1	none
CCOC(=O)C1(Cc2cccc(OC)c2)CCN(CC2CC=CCC2)CC1 (stereo not given)	TRPC4 inh -5
CN(C)CCCNc1ncnc2c1cnn2Cc1ccccc1Cl	TRPC4 PAM 18
COc1ccc2nc(C)cc(N3CC(C)OC(C)C3)c2c1 (stereo not given)	none
Cc1cc(SCc2cccc([N+](=O)[O-])c2)nc(=O)[nH]1	none
CCOc1cc(/C=C/c2cc(C(F)(F)F)[nH]c(=O)n2)ccc1O	none
OC(CNCCc1ccc(C(F)(F)F)cc1)COc1cccc2ccccc12 (stereo not given)	TRPC4 agonist 60
O=C(Nc1ccc(C(=O)N2CCOCC2)cc1)Nc1cccc2ccccc12	none
CCN1CCN(c2ccc(S(=O)(=O)N3CCCCC3)cc2NC(=O)Cc2ccc(OC)cc2)CC1	TRPC4 agonist 63
CCOc1ccc(C(=O)NCC(C)C)cc1	none
Cc1ccn2c(=O)c(NC(=O)c3cccs3)c(C)nc2c1	none
O=C1CCN(Cc2ccccc2)CCN1[C@H](COc1ccccc1)Cc1ccccc1	TRPC4 agonist 65 (no result: TRPC4 inh)
CCOC(=O)C1(CC2CC2)CCN(Cc2cc(Cl)c(O)c(OC)c2)CC1	TRPC4 inh -9
CN1CCN(Cc2nc3ccccc3n2C)CC1CCO (stereo not given)	TRPC4 PAM 19
Cc1cccc(Nc2sc(C(=O)c3cc4cc(Cl)ccc4o3)c(N)c2C#N)c1	none
